Laboratory results as given in ChEMBL document CHEMBL3098044, “Inhibition of carbonic anhydrases from the extremophilic bacteria Sulfurihydrogenibium yellostonense (SspCA) and S. azorense (SazCA) with a new series of sulfonamides incorporating aroylhydrazone-, [1,2,4]triazolo[3,4-b][1,3,4]thiadiazinyl- or 2-(cyanophenylmethylene)-1,3,4-thiadiazol-3(2H)-yl …” (Bioorg Med Chem, 2014).

Assays:
[1] = Inhibition of Sulfurihydrogenibium yellowstonense YO3AOP1 carbonic anhydrase preincubated for 15 mins by stopped-flow CO2 hydration assay
How it was run: (§1)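 Initial rates of CA-catalysed CO2 hydration followed for 10–100 s with phenol red (0.2 mM) read at 557 nm, in 10–20 mM Hepes pH 7.5 with 20 mM Na2SO4 for ionic strength. CO2 1.7–17 mM. Inhibitors in water at 0.01 mM stock, diluted down to 0.01 nM. Enzyme and inhibitor preincubated at room temperature. Uncatalysed rates subtracted. Ki from non-linear least squares and Cheng–Prusoff, mean of at least three determinations.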

[2] = Inhibition of Sulfurihydrogenibium azorense alpha-carbonic anhydrase preincubated for 15 mins by stopped-flow CO2 hydration assay; how it was run: as §1

Ki [1] [nM] | Ki [2] [nM] | SMILES
45.2 | 21.2 | COc1ccc(C(=O)N/N=C(C)/C(Cl)=N/Nc2ccc(S(N)(=O)=O)cc2)cc1
78.2 | 169 | COc1ccc(C(=O)N/N=C(C)/C(=N/Nc2ccc(S(N)(=O)=O)cc2)S(=O)(=O)c2ccccc2)cc1
28.3 | 18.3 | Cc1nn2c(C)nnc2s/c1=N/Nc1ccc(S(N)(=O)=O)cc1
38.7 | 193 | CCOC(=O)/C(C#N)=C1\SC(C(C)=O)=NN1c1ccc(S(N)(=O)=O)cc1
74.5 | 21.9 | CC(=N\NC(=O)c1cccs1)/C(=N/Nc1ccc(S(N)(=O)=O)cc1)S(=O)(=O)c1ccccc1
42.9 | 94.5 | CC(=N\NC(=O)c1ccccc1)/C(=N/Nc1ccc(S(N)(=O)=O)cc1)S(=O)(=O)c1ccccc1
76.8 | 234 | CC(=O)C1=NN(c2ccc(S(N)(=O)=O)cc2)/C(=C(\C#N)C(=O)c2ccccc2)S1
20.5 | 0.77 | CC(=N\NC(=O)c1cccs1)/C(=N/Nc1ccc(S(N)(=O)=O)cc1)N1CCCCC1
21.9 | 13.5 | CC(=N\NC(=O)c1ccccc1)/C(=N/Nc1ccc(S(N)(=O)=O)cc1)N1CCCCC1
80.6 | 8.1 | CC(=N\NC(=O)c1ccc(Cl)cc1)/C(=N/Nc1ccc(S(N)(=O)=O)cc1)N1CCCCC1
6.4 | 14.9 | CC(=N\NC(=O)c1cccs1)/C(Cl)=N/Nc1ccc(S(N)(=O)=O)cc1
68.3 | 59.1 | CC(=N\NC(=O)c1ccc(Cl)cc1)/C(=N/Nc1ccc(S(N)(=O)=O)cc1)S(=O)(=O)c1ccccc1
47.9 | 9.7 | Cc1nn2c(-c3ccccc3)nnc2s/c1=N/Nc1ccc(S(N)(=O)=O)cc1
6.2 | 24.3 | CC(=N\NC(=O)c1ccccc1)/C(Cl)=N/Nc1ccc(S(N)(=O)=O)cc1
89.1 | 116 | CC(=O)C1=NN(c2ccc(S(N)(=O)=O)cc2)C(=C(C#N)C#N)S1
71 | 101 | CC(=O)C1=NN(c2ccc(S(N)(=O)=O)cc2)/C(=C(\C#N)C(=O)Nc2ccc(S(N)(=O)=O)cc2)S1
51.1 | 18.5 | CC(=N\NC(=O)c1ccc(Cl)cc1)/C(Cl)=N/Nc1ccc(S(N)(=O)=O)cc1
62.8 | 4 | COc1ccc(C(=O)N/N=C(C)/C(=N/Nc2ccc(S(N)(=O)=O)cc2)N2CCCCC2)cc1

SMILES | Ki [1] [nM] | Ki [2] [nM]
CC(=O)Nc1nnc(S(N)(=O)=O)s1 [ACETAZOLAMIDE] | […] | 0.9
